Measurements from ChEMBL document CHEMBL1129651, “3-Phenyl-substituted imidazo[1,5-alpha]quinoxalin-4-ones and imidazo[1,5-alpha]quinoxaline ureas that have high affinity at the GABAA/benzodiazepine receptor complex” (J Med Chem, 1996).

How the values were obtained:
Rattus norvegicus = assay: Ability to antagonize metrazole-induced seizures (clonic and tonic) in rats after intraperitoneal injection; conditions: ip
[1] = biological target: GABA-A receptor; anion channel; assay: Binding affinity against benzodiazepine receptor (BzR) in rat cortical membranes determined by competition experiments with radiolabeled [3H]flunitrazepam (Fnz); format: cell membranes
[2] = biological target: GABA-A receptor; anion channel (Rattus norvegicus) (UniProt O09028+P15431+P18506+P18508+P19969+P20236+P23574+P23576+P28471+P28473+P30191+P62813+P63079+P63138+Q91ZM7+Q9ES14)
Mus musculus [3] = species on record: Mus musculus; assay: Antagonism of benzodiazepine traction in mice; format: functional
How it was run: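 Male CF-1 mice given triazolam 1 mg/kg ip together with test compound ip, starting at 100 mg/kg, in 0.25% aqueous methyl cellulose. Dose-response run on 0.5 log scale. Loss of traction scored 15 min later. Absence of the expected loss marks antagonism. ED50 taken from lower doses.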

Mus musculus [4] = species on record: Mus musculus; assay: Compound was tested for acute electroshock physical dependence activity (drug MA50/V122 MA50); Active; format: functional
How it was run: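 Male CF-1 mice, 10/group, dosed sc twice daily for 3 days (0800, then 2 times that dose at 1600). Flumazenil 2.5 mg/kg iv in 5% aqueous N,N-dimethylacetamide given 24 h after the last dose. 5 min later electroshock seizure threshold estimated by up-down method (0.05 log steps; transpinnal 0.6 ms pulses, 100 Hz, 0.2 s). Comparison is against a saline-treated, flumazenil-injected control group.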

## COc1ccc(-c2ncn3c2CN(C(=O)N2CC(C)N(C)C(C)C2)c2ccccc2-3)cc1 (stereo not given)
Rattus norvegicus
  ED50: 0.8 mg/kg
[1]
  Ki: 4.16 nM
[2]
  TBPS shift: 0.27
Mus musculus [3]
  ED50: > 30 mg/kg
Mus musculus [4]
  Activity: 0.6
